# Assay results published in PMC7495496 (DNA repair, 2019).
# Residue numbers refer to the chain shown, from its start. pKd: −log10 of the molar value. “Also recorded” adds a separate entry of the source. Like-named read-outs stand apart in the source and are kept apart here. Square brackets hold non-standard residues; d marks the D form. Ends that are not written are not given here. Phe(4-F) = N[C@@H](Cc1ccc(F)cc1)C(=O)O
# Assays:
# xlKu80 vWA(S229A) [1] = target: T1, xlKu80 vWA(S229A) (Xenopus laevis, UniProt Q6DDS9, C190S/DEL171-188/S229A); test: 19F NMR binding study, xlKu80 vWA; details: for binding affinity change resulting from S229A mutation: xlKu80 vWA(S229A) compared with unmodified xlKu80 vWA
# T1 sequence (Q6DDS9 with tags, fused parts or gaps DEL171-188/C190S/S229A limits assumed): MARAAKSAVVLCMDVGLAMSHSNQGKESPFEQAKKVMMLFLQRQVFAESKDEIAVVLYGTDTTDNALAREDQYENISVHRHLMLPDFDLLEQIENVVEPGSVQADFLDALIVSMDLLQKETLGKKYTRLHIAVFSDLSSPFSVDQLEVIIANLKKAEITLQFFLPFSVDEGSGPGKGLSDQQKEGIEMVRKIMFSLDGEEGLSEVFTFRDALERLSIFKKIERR
# Outline: (§1)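 Protein (0.2 mM; wild-type-derived or S229A vWA construct, His-tagged, expressed by autoinduction in E. coli BL21(DE3), Ni-NTA and gel filtration purified) titrated with XLF KBMX peptide carrying 4-fluoro-L-Phe at the penultimate position. Peptide stock held protease inhibitor cocktail. ¹⁹F spectra at 564.279 MHz, 25 °C. Internal standard 0.2 mM 4-fluorobenzamide (−34.9 ppm vs external TFA).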
# xlKu80 vWA = target: T2, xlKu80 vWA (Xenopus laevis, UniProt Q6DDS9, C190S/DEL171-188); test: 19F NMR binding study, xlKu80 vWA; details: 0.2 mM xlKu80 vWA; peptide 0.2, 0.4 and 1.0 mM; 25 °C; 150 mM NaCl, 25 mM HEPES
# T2 sequence (Q6DDS9 with tags, fused parts or gaps DEL171-188/C190S limits assumed): T1 sequence (Q6DDS9 with tags, fused parts or gaps DEL171-188/C190S/S229A limits assumed) with A211S
# Outline: as §1
# xlKu80 vWA(S229A) [2] = target: T1, xlKu80 vWA(S229A); test: X-ray crystallography of xlKu80 vWA; type: binding; details: crystal of xlKu80 vWA(S229A)-KBMX^XLF, PDB: 6TYX, 1.90 Å
# [3] = target: fluorescein-labeled human APLF KBM peptide (human); test: fluorescence polarisation
# [4] = target: fluorescein-labeled human APLF KBM peptide (human); test: fluorescence polarisation; remark: listed apart in the source
substance,measurement,setting,value
KBMX^XLF peptide: KBMX peptide from XLF (KPKKKAKGL[Phe(4-F)]M; not fully specified; printed as KPKKKAKGLF*M),binding affinity change resulting from S229A mutation,xlKu80 vWA(S229A) [1]; 19F NMR,increases dramatically; also recorded: dramatically increased affinity
same,binding affinity change resulting from S229A mutation,"xlKu80 vWA(S229A) [1]; 19F NMR, listed as KBMX^XLF motif peptide",capable of binding
same,19F NMR binding to xlKu80 vWA,xlKu80 vWA,negligible
same,binding confirmed by X-ray crystallography,xlKu80 vWA(S229A) [2],further confirmed by X-ray crystallography
KPKKKAKGLF*M [fluorinated XLF KBMX peptide],19F NMR linewidth in the presence of vWA(S229A),"xlKu80 vWA(S229A) [1]; 0.2 mM xlKu80 vWA(S229A), 1:1 ratio, 25 °C, 150 mM NaCl, 25 mM HEPES, 1 mM TCEP, 1 mM EDTA, 10 % D2O",109 Hz
same,exchange between 19F resonances of bound and free peptide,"xlKu80 vWA(S229A) [1]; 19F NMR, 0.2 mM xlKu80 vWA(S229A) plus 0.2, 0.3, 0.4 mM peptide, 25 °C",slow exchange
"human Ku80 von Willebrand domain (hsKu80 vWA), 1–240 aa, F47Q/F88Q/L234Q/F237Y (from UniProt P13010 1-240) (domain or fragment)",pKd,[3],6.79
same,pKd,[4],9.79
isolated Xenopus laevis Ku80 von Willebrand A-like domain (xlKu80 vWA) (domain or fragment),pKd,[3],6.88
same,pKd,[4],9.88
